Results on one compound are retold here after ChEMBL document CHEMBL1122887, “Structure-activity studies on the N-terminal region of growth hormone releasing factor” (1985).

Format in all cases: functional
In assay [1] the test system is Rattus norvegicus. The experiment in a line: Percent growth hormone releasing activity in anesthetized rat relative to hpGRF (1-29)NH2. In a few lines: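 In pentobarbital-anesthetized male Charles River rats (6–9/group), two subcutaneous analogue doses and GRF(1-29)NH₂ reference doses were given. Plasma GH was measured by radioimmunoassay in jugular blood taken 15 min post-injection. Relative potency with 95% confidence limits came from a four-point assay design by Pugsley's method. Not active means no activity at the doses tested.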

Assay [2] has as its system Rattus norvegicus. The experiment in a line: Effect on plasma growth hormone in anesthetized rat at a dose of 0.4 ug/100 g of body weight. Summed up:
(§1)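 Male Charles River rats (175–350 g) anesthetized with sodium pentobarbital (6 mg/100 g body wt); 30 min later, 6–9 per group received a single subcutaneous 0.5-mL injection of saline, GRF(1-29)NH₂ reference, or one of two analogue doses. Jugular vein blood was drawn 15 min post-injection, and plasma GH was measured by radioimmunoassay, reported as ng/mL ± SE.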

The subject of assay [3] is Rattus norvegicus. The experiment in a line: Effect on plasma growth hormone in anesthetized rat at a dose of 1 ug/100 g of body weight. In a few lines:
as §1

Regarding `CC[C@H](C)[C@H](NC(=O)[C@H](C)NC(=O)[C@H](CC(=O)O)NC(=O)[C@@H](C)NC(=O)[C@H](Cc1ccc(O)cc1)NC(C)=O)C(=O)N[C@@H](Cc1ccccc1)C(=O)N[C@H](C(=O)N[C@@H](CC(N)=O)C(=O)N[C@@H](CO)C(=O)N[C@@H](Cc1ccc(O)cc1)C(=O)N[C@@H](CCCN=C(N)N)C(=O)N[C@@H](CCCCN)C(=O)N[C@H](C(=O)N[C@@H](CC(C)C)C(=O)NCC(=O)N[C@@H](CCC(N)=O)C(=O)N[C@@H](CC(C)C)C(=O)N[C@@H](CO)C(=O)N[C@@H](C)C(=O)N[C@@H](CCCN=C(N)N)C(=O)N[C@@H](CCCCN)C(=O)N[C@@H](CC(C)C)C(=O)N[C@@H](CC(C)C)C(=O)N[C@@H](CCC(N)=O)C(=O)N[C@@H](CC(=O)O)C(=O)N[C@H](C(=O)N[C@@H](CCSC)C(=O)N[C@@H](CO)C(=O)N[C@@H](CCCN=C(N)N)C(N)=O)[C@@H](C)CC)C(C)C)[C@@H](C)O`, the Activity in assay [1] came out at 2558%; in assay [2], 1300 ng/mL; in assay [3], 2496 ng/mL.
